{"data": "Measurements from different studies", "target": "Mitogen-activated protein kinase kinase kinase 10 (MAP3K10, Homo sapiens, UniProt Q02779)", "note": "Compare with care: the assays were run in different laboratories."}
{"Structure (SMILES)": "Cc1cc(-n2nc(Cc3cc(F)cc(C(F)(F)F)c3)nc2C)ccc1C(N)=O", "observed": "cell-free assay", "technique": "competition with immobilised ligand", "tested at": "1 µM", "remaining binding": "95%"}
{"Structure (SMILES)": "CC1CCCN1c1nccc(-c2cnn3ncccc23)n1 (stereo not drawn)", "observed": "binding", "tested at": "1 µM", "remaining binding": "100%"}
{"Structure (SMILES)": "COc1ncc2cc3ccccc3nc2c1C#N", "observed": "cell-free assay", "technique": "competition with immobilised ligand", "tested at": "5 µM", "remaining binding": "79%"}
{"Structure (SMILES)": "CN(c1nccc(-c2cnn3ncccc23)n1)C1CC1", "observed": "binding", "tested at": "1 µM", "remaining binding": "76%"}
{"Structure (SMILES)": "O=C(NCCCN1CCOCC1)c1ccc(Nc2nccc(-c3cc4ccccc4s3)n2)cc1", "observed": "binding", "technique": "competition with immobilised ligand", "tested at": "1 µM", "remaining binding": "37%"}
{"Structure (SMILES)": "N[C@H]1CCN(c2nccc(-c3cnn4ncccc34)n2)C1", "observed": "binding", "tested at": "1 µM", "remaining binding": "92%"}
{"Structure (SMILES)": "O=C(Nc1c[nH]nc1C(=O)NC1CCNCC1)c1cc(F)cc(F)c1", "observed": "binding", "technique": "competition with immobilised ligand", "tested at": "1 µM", "remaining binding": "100%"}
{"Structure (SMILES)": "O=C(c1ccc(Nc2ncc(Cl)c(-c3ccc(Cl)s3)n2)cc1)N1CCC(N2CCCC2)CC1", "observed": "binding", "technique": "competition with immobilised ligand", "tested at": "1 µM", "remaining binding": "0%"}
{"Structure (SMILES)": "CN(C)c1ncc(F)c(-c2cnn3ncccc23)n1", "observed": "binding", "tested at": "1 µM", "remaining binding": "100%"}
{"Structure (SMILES)": "Cc1c(NC(=O)c2cc(C(N)=O)nc3cc(F)ccc23)c(C(F)(F)F)nn1Cc1ccc(C#N)cc1", "observed": "cell-free assay", "technique": "competition with immobilised ligand", "tested at": "1 µM", "remaining binding": "92%"}
{"Structure (SMILES)": "c1cncc(-c2cccc(Nc3nccc(NC4CCCCC4)n3)c2)c1", "observed": "binding", "technique": "competition with immobilised ligand", "tested at": "10 µM", "remaining binding": "49%"}
{"Structure (SMILES)": "CNC(=O)c1ccc(Nc2ncc(C(F)(F)F)c(NCc3nccnc3N(C)S(C)(=O)=O)n2)cc1", "observed": "cell-free assay", "technique": "competition with immobilised ligand", "tested at": "0.1 µM", "remaining binding": "68%"}
{"Structure (SMILES)": "c1cnn2ncc(-c3ccnc(N4CCC45COC5)n3)c2c1", "observed": "binding", "tested at": "1 µM", "remaining binding": "100%"}
{"Structure (SMILES)": "Nc1ncc2c(n1)-c1c([nH]c3ccc(C#CC4CC4)cc13)CCCC2", "observed": "binding", "technique": "competition with immobilised ligand", "tested at": "1 µM", "remaining binding": "91%"}
{"Structure (SMILES)": "CCN1CCN(Cc2ccc(C(=O)Nc3ccc(C)c(Oc4ccc5c(c4)CC(=O)N5)c3)cc2C(F)(F)F)CC1", "observed": "binding", "technique": "competition with immobilised ligand", "tested at": "1 µM", "remaining binding": "100%"}
{"Structure (SMILES)": "C[C@H](c1ccnc(Nc2nc3ccc(-c4cc(N(C)C)ncn4)cc3[nH]2)c1)N1CCN(C(=O)CC(F)(F)F)CC1", "observed": "cell-free assay", "technique": "competition with immobilised ligand", "tested at": "0.1 µM", "remaining binding": "100%"}
{"Structure (SMILES)": "CN(C)c1nccc(-c2cnn3ncccc23)n1", "observed": "binding", "tested at": "1 µM", "remaining binding": "98%"}
{"Structure (SMILES)": "C[C@H](c1cccc(C#N)c1)n1cc(Cl)cc(C(N)=O)c1=N", "observed": "cell-free assay", "technique": "competition with immobilised ligand", "tested at": "1 µM", "remaining binding": "100%"}
{"Structure (SMILES)": "Cc1cnc(Nc2ccc(C(=O)N3CCC(N4CCCC4)CC3)cc2)nc1-c1cc2ccccc2s1", "observed": "binding", "technique": "competition with immobilised ligand", "tested at": "1 µM", "remaining binding": "0%"}
{"Structure (SMILES)": "COc1ccc2c(c1)O[C@H](c1ccc(OC)c(OC)c1)C[C@@H]2NC(=O)C1(c2ccc3c(c2)OC(F)(F)O3)CC1", "observed": "cell-free assay", "technique": "competition with immobilised ligand", "tested at": "1 µM", "remaining binding": "97%"}
{"Structure (SMILES)": "CNC(=O)[C@@H]1CC[C@@H](n2c(-c3ccc4cnccc4c3)nc3ccc(C(=O)NCc4cccc(C(N)=O)c4)cc32)C1", "observed": "binding", "technique": "competition with immobilised ligand", "tested at": "1 µM", "remaining binding": "86%"}
